The array DNA melting data of Ke et al. (doi:10.1101/2024.01.08.574731)

Assays:
[1] = melting temperature; fluorescence melt of hairpins on a sequencing array, two-state fit, raised by 9.35 °C to match UV melts; conditions: sodium 0.088 M
Outline: (§1)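 Melting temperature and folding enthalpy were derived from bootstrapped two-state fits. The fitted temperatures were raised by 9.35 °C to agree with UV melts, and four replicates were combined by inverse variance. The underlying data were Cy3 fluorescence images of library hairpins, with annealed Cy3 and quencher oligos, on a sequenced MiSeq flow cell in 50 mM Na-HEPES pH 8.0, 25 mM NaCl, taken in 2.5 °C steps up to 60 °C, normalised to pre-quench Cy3 and to control constructs.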

[2] = folding enthalpy; higher = less favourable; fluorescence melt of hairpins on a sequencing array, two-state fit; conditions: sodium 0.088 M
Outline: as §1

GAATGGGGAAACCCGTTC (((.(((....))).)))
Tm [1]: 48.2 °C | folding enthalpy [2]: -35.5 kcal/mol

GAATGTGAAAACATTC ((((((....))))))
Tm [1]: 51.3 °C | folding enthalpy [2]: -35.2 kcal/mol

GAATGTGGAAACACATCC (.(((((....))))).)
Tm [1]: 36 °C | folding enthalpy [2]: -14.1 kcal/mol

GAATTACGAAAGTATTC (((.(((....))))))
Tm [1]: 31.1 °C | folding enthalpy [2]: -13.5 kcal/mol

GAATTCCGAAAGGACTTC (((.(((....))).)))
Tm [1]: 36.1 °C | folding enthalpy [2]: -27.7 kcal/mol

GAATTCGGAAACGAGTTC (((.(((....))).)))
Tm [1]: 43.9 °C | folding enthalpy [2]: -32.5 kcal/mol

GAATTGACGAAAGTCTTC (((..(((....))))))
Tm [1]: 29.6 °C | folding enthalpy [2]: -11.6 kcal/mol

GAATTGGGAAACTAATTC (((((.(....).)))))
Tm [1]: 35.5 °C | folding enthalpy [2]: -22.7 kcal/mol

GAATTTGAAAAAATTC ((((((....))))))
Tm [1]: 38.8 °C | folding enthalpy [2]: -26.6 kcal/mol

GACAAACGAAAGTTCGTC (((.(((....))).)))
Tm [1]: 43.2 °C | folding enthalpy [2]: -25.2 kcal/mol

GACAACCGAAAGGTGGTC (((.(((....))).)))
Tm [1]: 59.2 °C | folding enthalpy [2]: -35.3 kcal/mol

GACAACGAAAGTTCAGTC ((((((....)))..)))
Tm [1]: 27.6 °C | folding enthalpy [2]: -14.7 kcal/mol

GACAACGAAAGTTCTGTC ((((((....)))..)))
Tm [1]: 27 °C | folding enthalpy [2]: -14.7 kcal/mol

GACAACGAAAGTTGGTC ((((((....))).)))
Tm [1]: 53.1 °C | folding enthalpy [2]: -19.7 kcal/mol

GACAACGGAAACGTTATC ((.((((....)))).))
Tm [1]: 31.5 °C | folding enthalpy [2]: -21 kcal/mol

GACAAGAAATTGTC (((((....)))))
Tm [1]: 37.2 °C | folding enthalpy [2]: -17.2 kcal/mol

GACAAGGGAAACCCTGTC ((((.((....)).))))
Tm [1]: 42.5 °C | folding enthalpy [2]: -27.8 kcal/mol

GACAAGGGAAACCTCGTC (((.(((....))).)))
Tm [1]: 34.5 °C | folding enthalpy [2]: -22.6 kcal/mol

GACACACGAAAGTGCGTC (((.(((....))).)))
Tm [1]: 54.5 °C | folding enthalpy [2]: -45.2 kcal/mol

GACACAGGAAACTACGTC (((..((....))..)))
Tm [1]: 28.8 °C | folding enthalpy [2]: -17 kcal/mol

GACACAGGAAACTGTGCC (.(((((....))))).)
Tm [1]: 45 °C | folding enthalpy [2]: -14.9 kcal/mol

GACACCGAAAGGTAGGTC ((((((....)))..)))
Tm [1]: 38.7 °C | folding enthalpy [2]: -20.2 kcal/mol

GACACCGAAAGGTCGGTC ((((((....)))..)))
Tm [1]: 35 °C | folding enthalpy [2]: -16.7 kcal/mol
